SMILES strings stand for the structures.

One data set concerns Liver microsome. Nature of the data set: Stability in human liver microsomes at 1 uM after 3 to 30 mins by LC-MS/MS analysis. Format: ADME. An outline of the steps:
(§1)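 Liver microsomes at 0.5 mg/mL (human or mouse) in 100 mM potassium phosphate, pH 7.4, with 1 μM compound, prewarmed 10 min at 37 °C. Reaction started with NADPH (10 mM) and stopped at 0, 3, 6, 9, 15 and 30 min with ice-cold methanol holding tolbutamide internal standard. Centrifuged 10 min at 4 °C; supernatant analysed by LC-MS/MS.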
For orientation: Liver microsomes are a subcellular fraction often used to study metabolism.

For the next data set, the system named is Liver. Nature of the data set: Stability in mouse liver microsomes at 1 uM after 3 to 30 mins by LC-MS/MS analysis. Format: ADME. A digest of the protocol:
as §1

As to `O=C(NO)c1ccc2c(c1)C[C@H](Nc1nccc(-c3cccnc3)n1)CC2`, the Stability entry with Liver microsome and in the data set on Liver was “Stable” in each case.

Values taken from ChEMBL document CHEMBL3351740, “Identification of a novel aminotetralin class of HDAC6 and HDAC8 selective inhibitors” (J Med Chem, 2014).
